From ChEMBL document CHEMBL1140433, “Design, synthesis, and evaluation of pharmacological properties of cinnamic derivatives as antiatherogenic agents” (2005)

Legend:
Format in all cases: functional, Homo sapiens
HMEC [1] = assay: Ability to inhibit HMEC1-mediated LDL oxidation at 10 uM evaluated by TBARS formation in the presence of copper; design: scale not given: the % may be the effect or the level left
Summary of the method: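 Human plasma LDL (100 µg apoB/mL) was incubated with subconfluent HMEC-1 in serum-free RPMI-1640 with 1 µM Cu2+ for 6 h at 37 °C. Cells had been serum-starved for 24 h. Compound was added in DMSO just before oxidation, in duplicate. TBARS in the medium were measured fluorimetrically (Yagi), as % of cell-oxidized LDL without antioxidant. Mean of four determinations.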

HMEC [2] = assay: Cytotoxic effect of LDL oxidized by HMEC1 cells at 10 uM by MTT assay expressed as percentage of viability in unstimulated control
Summary of the method: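 LDL (100 µg apoB/mL) was first oxidized by HMEC-1 for 6 h in RPMI with 1 µM Cu2+ and compound at 10 µM. This LDL then stayed on serum-starved HMEC-1 for a 24 h pulse. Viability was read by MTT as % of control cells in fresh RPMI without LDL or antioxidant. Mean of four determinations.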

HMEC [3] = assay: Ability to inhibit HMEC1-mediated LDL oxidation at 10 uM evaluated by TBARS formation in the absence of copper; design: scale not given: the % may be the effect or the level left
HMEC [4] = assay: Ability to inhibit HMEC1-mediated LDL oxidation at 100 uM evaluated by TBARS formation in the absence of copper; design: scale not given: the % may be the effect or the level left

Structure (SMILES): CCOP(=O)(O)/C=C/c1ccc(O)c(OC)c1
- Activity (HMEC [1]): 52.7%
- Activity (HMEC [2]): 21.7%

Structure (SMILES): CCOP(=O)(O)/C=C/c1cc(OC)c(O)c(OC)c1
- Activity (HMEC [1]): 16%
- Activity (HMEC [2]): 45%

Structure (SMILES): CCOP(=O)(O)/C=C/c1ccc(O)cc1
- Activity (HMEC [1]): 101%
- Activity (HMEC [2]): 13.3%

Structure (SMILES): COc1ccc(/C=C/C(=O)Nc2ccccn2)cc1OC
- Activity (HMEC [1]): 100%
- Activity (HMEC [2]): 20.7%

Structure (SMILES): COc1cc(/C=C/C(=O)SCCNC(C)=O)cc(OC)c1O
- Activity (HMEC [3]): 18%
- Activity (HMEC [1]): 12.7%
- Activity (HMEC [2]): 88.7%
- Activity (HMEC [4]): 8%

Structure (SMILES): CCOP(=O)(/C=C/c1cc(OC)c(O)c(OC)c1)OCC
- Activity (HMEC [1]): 13%
- Activity (HMEC [2]): 81%

Structure (SMILES): COc1cc(/C=C/C(=O)SCCNC(C)=O)ccc1O
- Activity (HMEC [1]): 40.3%
- Activity (HMEC [2]): 69.3%

Structure (SMILES): CCOP(=O)(/C=C/c1ccc(O)c(OC)c1)OCC
- Activity (HMEC [1]): 32.3%
- Activity (HMEC [2]): 75.7%

Structure (SMILES): CCOP(=O)(/C=C/c1ccc(O)cc1)OCC
- Activity (HMEC [1]): 77.6%
- Activity (HMEC [2]): 65.3%

Structure (SMILES): COc1ccc(/C=C/C(=O)SCCNC(C)=O)cc1
- Activity (HMEC [1]): 109%
- Activity (HMEC [2]): 21.7%

Structure (SMILES): COc1cc(/C=C/C(=O)NCCc2c[nH]c3ccccc23)ccc1O
- Activity (HMEC [1]): 9.6%
- Activity (HMEC [2]): 93.6%

Structure (SMILES): COc1cccc(/C=C/C(=O)Nc2ccccn2)c1
- Activity (HMEC [1]): 61.3%
- Activity (HMEC [2]): 48.7%

Structure (SMILES): CC(=O)NCCSC(=O)/C=C/c1ccc(O)cc1
- Activity (HMEC [1]): 95.6%
- Activity (HMEC [2]): 22.6%

Structure (SMILES): Cc1c(C)c2c(c(C)c1O)CC[C@@](C)(CCC[C@H](C)CCC[C@H](C)CCCC(C)C)O2 [ALPHA-TOCOPHEROL]
- Activity (HMEC [1]): 55%
- Activity (HMEC [2]): 29%

Structure (SMILES): CC(C)(Sc1cc(C(C)(C)C)c(O)c(C(C)(C)C)c1)Sc1cc(C(C)(C)C)c(O)c(C(C)(C)C)c1 [PROBUCOL]
- Activity (HMEC [1]): 10%
- Activity (HMEC [2]): 92%
